Compound activity (PubChem)
Sampled rows, rich in hits. Any-hit rate of the full collection: about 2.3%.
TRPC6 act: mouse TRPC6 channel activation. Q61143. HEK293-TRPC6 membrane potential dye fluorescence; active compounds read high. B-score at 10 µM. hit rate 0.13% among 310,000. AID 2550;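 active = B-score of the integrated fluorescence ratio above library mean plus 3 SD, and starting fluorescence ratio within library mean plus 5 SD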;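 note: higher score means more depolarization so channel activation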
TRPC4 PAM: TRPC4 (mouse) allosteric potentiation; B-score at 10 µM; HEK293 TRPC4beta/mu-opioid, DAMGO EC20, Fluo-4 Ca2+ flux; active compounds read high; Q9QUQ5; hit rate 0.42% among 310,000;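 active = B-score of calcium response area above 5 SD of library B-scores, with initial fluorescence ratio within 5 SD of library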
Target sequence (Q9QUQ5 whole entry, looked up): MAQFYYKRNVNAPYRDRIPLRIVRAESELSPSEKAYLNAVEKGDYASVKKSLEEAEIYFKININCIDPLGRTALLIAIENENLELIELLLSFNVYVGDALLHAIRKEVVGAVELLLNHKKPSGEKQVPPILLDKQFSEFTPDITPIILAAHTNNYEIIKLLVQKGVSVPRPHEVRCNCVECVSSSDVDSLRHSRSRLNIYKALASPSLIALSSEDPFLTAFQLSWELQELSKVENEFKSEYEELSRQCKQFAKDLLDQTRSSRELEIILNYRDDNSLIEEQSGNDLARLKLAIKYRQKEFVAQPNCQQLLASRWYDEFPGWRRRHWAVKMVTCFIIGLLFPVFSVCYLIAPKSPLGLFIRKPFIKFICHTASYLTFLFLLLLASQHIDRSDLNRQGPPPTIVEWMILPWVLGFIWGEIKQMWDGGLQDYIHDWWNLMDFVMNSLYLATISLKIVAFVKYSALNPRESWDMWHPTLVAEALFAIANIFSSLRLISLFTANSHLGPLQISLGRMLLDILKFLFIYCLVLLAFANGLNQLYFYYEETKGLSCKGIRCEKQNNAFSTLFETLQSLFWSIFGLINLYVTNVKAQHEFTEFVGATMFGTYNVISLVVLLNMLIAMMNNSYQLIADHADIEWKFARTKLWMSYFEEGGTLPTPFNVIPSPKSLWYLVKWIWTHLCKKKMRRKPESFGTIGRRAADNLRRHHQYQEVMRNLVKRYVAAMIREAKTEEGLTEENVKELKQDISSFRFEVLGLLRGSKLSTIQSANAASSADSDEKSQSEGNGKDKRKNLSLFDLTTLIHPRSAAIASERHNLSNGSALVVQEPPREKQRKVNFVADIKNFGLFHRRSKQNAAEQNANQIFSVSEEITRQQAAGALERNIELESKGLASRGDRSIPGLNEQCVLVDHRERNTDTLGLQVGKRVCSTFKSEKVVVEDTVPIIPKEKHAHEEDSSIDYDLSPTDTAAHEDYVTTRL
TRPC6 inhibitor: inhibitors of mouse TRPC6 channel. HEK293-TRPC6, membrane potential dye, ACh-evoked depolarization; active compounds read low. B-score at 10 µM. hit rate 1.1% among 310,000;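 active = B-score under library mean minus 3 SD, initial fluorescence not abnormally high, positive integrated signal ratio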;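 note: B-score derived from integrated fluorescence ratio over the kinetic read; more negative B-score means stronger inhibition of depolarization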
TRPC4 inh: inhibitors of mouse TRPC4 channel. Q9QUQ5. HEK293 TRPC4beta/mu-opioid, DAMGO-evoked Fluo4 calcium flux; active compounds read low. B-score at 10 µM. hit rate 0.39% among 300,000. AID 2247;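 active = B-score over 3 SD under the library average, no early fluorescence shift, positive overall ratio signal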
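Assay system: HEK293 cells with stable TRPC4beta plus mu-opioid receptor expression. Dosing: single dose. Measured by: Fluo4 Ca2+ flux fluorescence. Also added: DAMGO in two steps, submaximal then maximal. Read-out: B score from integrated Fluo4 fluorescence ratio.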
TRPC4 act: activators of mouse TRPC4 channel. Q9QUQ5. HEK293 TRPC4beta/mu-opioid, Fluo4 calcium fluorescence; active compounds read high. B-score at 10 µM. hit rate 0.49% among 310,000. AID 2237;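 active = B-score above 5 SD of library B-scores, and initial fluorescence ratio not above library mean plus 5 SD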;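 note: positive B-score marks a calcium rise read as TRPC4 activation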
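Assay system: HEK293 cells stably co-expressing mouse TRPC4beta and mu-opioid receptor / Timing: Fluo4 dye loading 45 min at room temperature, 110 s recording / Signal: Fluo4 calcium-sensitive dye fluorescence, kinetic, 1 Hz baseline / Read-out: integrated baseline-normalised fluorescence ratio, converted to per-well B score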
TRPC4 spec 2: second selectivity test of TRPC6 inhibitors: effect on mouse TRPC4 | shares compounds with TRPC6 inhibitor | HEK293 TRPC4/MOR, membrane potential dye fluorescence; channel activated by saturating DAMGO dose | inhibition, % at 10 µM | hit rate 42% among 920;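 active = compounds whose fluorescence signal differed from control wells by over 3 SD, either direction, in both duplicate plates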
TRPC4 spec: selectivity of TRPC6 inhibitors: effect on mouse TRPC4. shares compounds with TRPC6 inhibitor. hit rate 61% among 920. HEK293 TRPC4/mu-opioid, membrane potential fluorescence. activity change, negative = inhibition, % at 10 µM;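 active = rise or fall in signal beyond 3 SD of buffer-only wells in both replicate plates, either sign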;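 note: integrated kinetic ratio of fluorescence range over baseline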
HEK293 MPD ctr 2-1: second counter-screen for TRPC6 inhibitors: parental HEK293 cells | shares compounds with TRPC6 inhibitor | parental HEK293 membrane potential dye fluorescence; maximal acetylcholine challenge after compound addition | signal change vs control, % at 10 µM | hit rate 31% among 920;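 active = membrane potential signal moving either way by over 3 SD of the maximum-effect control, in both duplicate plates, meaning non-specific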
HEK293 MPD ctr-1: counter-screen for TRPC6 inhibitors: effect in parental HEK293 cells; shares compounds with TRPC6 inhibitor; parental HEK293 membrane potential dye fluorescence; membrane potential signal change, % at 10 µM; hit rate 60% among 920;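 active = membrane potential signal shifting up or down by more than 3 SD of buffer-only wells, on both duplicate plates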
HEK293 MPD ctr-2: checks TRPC6 modulator effects in parental HEK293 cells | shares compounds with TRPC6 inhibitor | hit rate 51% among 2,400 | membrane potential signal change, % at 10 µM | membrane potential dye fluorescence;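 active = membrane potential signal moves up or down beyond 5 SD from buffer-only wells, on both duplicate plates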
HEK293 MPD ctr 2-2: second counter-screen for TRPC6 modulators: effect in parental HEK293 cells; membrane potential dye fluorescence; after compound, maximal acetylcholine stimulation; shares compounds with TRPC6 inhibitor; hit rate 14% among 2,400; AID 488926; inhibition, % at 10 µM;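 active = membrane potential signal drops by more than 5 SD from the mean control signal, in both duplicate plates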
TRPC4/MOR mod: mouse TRPC4 off-target activity of TRPC6 modulators. shares compounds with TRPC6 inhibitor. HEK293 TRPC4/mu-opioid, membrane potential fluorescence. percent change from control (negative = decrease, positive = increase), % at 10 µM. hit rate 69% among 2,400;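 active = membrane potential signal moved up or down beyond 5 SD of buffer control wells, in both duplicate plates, actives on both sides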
TRPC4 ctr inh 2: second selectivity test of TRPC6 modulators against mouse TRPC4; shares compounds with TRPC6 inhibitor; inhibition, % at 10 µM; AID 488928; hit rate 55% among 2,400; HEK293 TRPC4/mu-opioid, membrane potential dye fluorescence; stimulated with maximal-effect DAMGO;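 active = drop in membrane potential signal beyond 5 SD of the control wells in both duplicate plates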;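 note: TRPC4 counter screen for TRPC6 hits run under conditions tuned for TRPC6 not TRPC4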
TRPC6 inh conf: mouse TRPC6 inhibitor confirmation | shares compounds with TRPC6 inhibitor | HEK293-TRPC6, membrane potential dye, ACh-evoked depolarization | inhibition, % at 10 µM | hit rate 43% among 3,300 | AID 488960;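 active = fluorescence ratio falls more than 5 SD below the full-stimulation control mean, in both duplicate runs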;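 note: integrated fluorescence ratio of peak minus minimum over baseline after agonist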
TRPC6 act confirm: mouse TRPC6 activator confirmation. hit rate 11% among 2,800. activation, % at 10 µM. AID 488961. HEK293-TRPC6 membrane potential dye fluorescence, FDSS. shares compounds with TRPC6 inhibitor;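 active = ratio signal rise beyond 5 SD above unstimulated control wells' mean, seen in both duplicate runs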
Numbers stand for hits; . = inactive; / = no result given; + = active, no number.

SMILES	TRPC6 act	TRPC4 PAM	TRPC6 inhibitor	TRPC4 inh	TRPC4 act	HEK293 MPD ctr-2	HEK293 MPD ctr 2-2	TRPC4/MOR mod	TRPC4 ctr inh 2	TRPC6 inh conf	TRPC6 act confirm	others
COc1ccc2c(c1)-c1c(ssc1=S)C(C)(C)N2	.	.	-5.61	.	.	-164.5%	.	-33.0%	60.0%	46.0%	.
COc1ccc(-c2csc(NC(=O)c3ccccc3NS(=O)(=O)c3ccc(F)c(F)c3)n2)cc1	.	.	-5.29	.	.	.	.	-15.0%	56.5%	64.5%	.
CCN1CCCc2cc(CN(CCN3CCOCC3)C(=O)Nc3ccc(C)c(C)c3)ccc21	.	.	-5.02	.	.	.	.	.	41.0%	.	.
O=C(COc1ccccc1)NCCSc1ccccc1	.	.	-5.77	.	.	.	.	8.5%	.	.	/
CN(C)CCOC(C1CCCCC1)C1CCCCC1	.	.	-5.53	.	.	229.5%	.	52.5%	50.5%	39.0%	/
CC(C)c1ccc(/C=C(/C#N)c2nnc(NC(=O)c3ccccc3)s2)cc1	.	.	.	.	.	/	/	/	/	/	/
Cn1ccnc1C(=O)Cc1ccc([N+](=O)[O-])cc1	.	.	.	.	.	/	/	/	/	/	/
CN1CCN(c2ccc(Cl)cc2NC(=O)c2ccc(S(=O)(=O)N3CCCCCC3)cc2)CC1	.	.	.	.	.	/	/	/	/	/	/
CC(=O)NCCNC(=O)c1ccc2c(c1)S(=O)(=O)c1ccccc1C2=O	.	.	.	.	.	/	/	/	/	/	/
CC(=O)c1c(-c2ccccc2)c2cc(Cl)ccc2n(C)c1=O	.	.	.	.	.	/	/	/	/	/	/
N=c1c(C(=O)NCCN2CCOCC2)cc2c(=O)n3ccccc3nc2n1CCc1ccccc1	.	.	-7.84	.	.	/	/	/	/	99.0%	.	TRPC4 spec 2=64.0%;TRPC4 spec=-19.7%;HEK293 MPD ctr 2-1=-78.0%;HEK293 MPD ctr-1=-245.5%
CC[N+](C)(CC)CC(=O)OCC1C(C)C=C(C)CC1C (stereo unspecified)	.	.	-8.4	.	.	/	/	/	/	.	.	TRPC4 spec 2=.;TRPC4 spec=.;HEK293 MPD ctr 2-1=.;HEK293 MPD ctr-1=.
CC(C)C(=O)N1CCN(c2ccccc2NC(=O)c2cc([N+](=O)[O-])ccc2N2CCOCC2)CC1	.	.	.	.	.	/	/	/	/	/	/
COC(=O)c1ccc(S(=O)(=O)N2CCCCCC2)n1C	.	.	-5.4	.	.	.	.	7.5%	.	.	.
O=C(Nn1cnc2ccccc2c1=O)c1ccccc1F	.	.	.	.	.	/	/	/	/	/	/
C[C@]12CCC[C@H](O1)c1c(cc3c(c1O)C(=O)c1c(O)cc(O)cc1C3=O)O2	13	.	.	.	.	274%	.	58%	.	.	91%
CC(Oc1ccc2c3c(c(=O)oc2c1)CCC3)C(=O)NC1CCN(Cc2ccccc2)CC1 (stereo unspecified)	.	.	-6.33	.	.	.	.	-13.5%	74.0%	57.5%	.
N#Cc1cccc2c1-c1ccccc1/C2=N/NC(N)=S	.	.	.	.	.	/	/	/	/	/	/
COc1ccc2[nH]c3c(c2c1)CCNC3C1CC=C(C)CC1 (stereo unspecified)	.	.	-6.3	.	.	.	.	.	56%	36%	.
CCOC(=O)c1ccc(NC(=S)NCc2ccco2)cc1	.	.	-9.3	.	.	/	/	/	/	.	.	TRPC4 spec 2=.;TRPC4 spec=.;HEK293 MPD ctr 2-1=.;HEK293 MPD ctr-1=.
CCn1c(COc2ccc(Cl)cc2)nnc1SCC(=O)Nc1ccc2c(c1)OCCO2	.	.	.	.	.	/	/	/	/	/	/
COc1ccccc1N1CCN(C(=O)CCSCc2ccccc2F)CC1	.	.	.	.	.	/	/	/	/	/	/
O=C(Cn1nnc(-c2ccc(S(=O)(=O)N3CCCC3)cc2)n1)Nc1ccccc1-n1cccc1	.	.	.	/	.	/	/	/	/	/	/
Cc1nnsc1C(=O)N/N=C/c1ccc2ccccc2c1O	.	.	-7.62	.	.	/	/	/	/	.	/	TRPC4 spec 2=.;TRPC4 spec=27.0%;HEK293 MPD ctr 2-1=-47.0%;HEK293 MPD ctr-1=19.0%
Cc1ccc(-c2nnn(CC(=O)N(CC(=O)NC3CCCC3)c3cccc(F)c3)n2)o1	.	.	.	.	.	/	/	/	/	/	/
SMILES	TRPC6 act	TRPC4 PAM	TRPC6 inhibitor	TRPC4 inh	TRPC4 act	HEK293 MPD ctr-2	HEK293 MPD ctr 2-2	TRPC4/MOR mod	TRPC4 ctr inh 2	TRPC6 inh conf	TRPC6 act confirm	others
COc1cc(/C=N/n2cnnc2)ccc1OCC(=O)N1CCOCC1	.	.	-7.2	.	.	-334%	.	-54%	44%	46%	.
CCOc1cc(/C=C/c2cc(C(F)(F)F)[nH]c(=O)n2)ccc1O	.	.	.	.	.	/	/	/	/	/	/
Cn1c(O)c(/C=N/NC(=O)c2cc3ccccc3cc2O)c2ccccc21	44.4	33	.	.	105	+	.	297.5%	.	.	256.0%
CN1CCN(c2ccccc2NC(=O)c2cccc([N+](=O)[O-])c2)CC1	.	.	.	.	.	/	/	/	/	/	/
CCN(CC)c1ccc(S(=O)(=O)N(CC)CC)cc1NC(=O)C1CCCC1	20.6	.	-13.5	.	.	182.0%	.	34.5%	36.0%	116.5%	161.5%
CC1CCN(CCCNC(=O)c2cn(C)c3ccc(S(=O)(=O)N4CCCC4)cc3c2=O)CC1	.	.	.	.	.	/	/	/	/	/	/
CCN(CC)c1ccc(CNc2nc3ccccc3n2CCN2CCCCC2)cc1	.	.	-5.91	.	119	.	.	31.5%	97.0%	51.5%	.
CC(C)(C)n1nnnc1C(c1cccc(C#N)c1)N1CCC(Cc2ccccc2)CC1 (stereo unspecified)	.	.	.	.	.	/	/	/	/	/	/
CC1CCCN(Cc2c(O)ccc3c(=O)c(-c4nc5ccccc5s4)c(N)oc23)C1 (stereo unspecified)	.	.	-5.83	.	.	.	.	.	48.0%	.	.
